Data taken from ChEMBL document CHEMBL1145775, “Development of potential antitumor agents. Synthesis and biological evaluation of a new set of sulfonamide derivatives as histone deacetylase inhibitors” (J Med Chem, 2003).
One block for each molecule: values may come before it.

Assays:
[1] = The relative effective concentration to induce same level of histone H4 acetylation of human T24 cells by MS-275 at 1 uM; format: functional, T-24
[2] = target: Histone deacetylase 1 (Homo sapiens, UniProt Q13547); experiment: Inhibitory activity on partially purified recombinant human Histone deacetylase 1 (HDAC-1)
Chain of Histone deacetylase 1 (Q13547 whole entry): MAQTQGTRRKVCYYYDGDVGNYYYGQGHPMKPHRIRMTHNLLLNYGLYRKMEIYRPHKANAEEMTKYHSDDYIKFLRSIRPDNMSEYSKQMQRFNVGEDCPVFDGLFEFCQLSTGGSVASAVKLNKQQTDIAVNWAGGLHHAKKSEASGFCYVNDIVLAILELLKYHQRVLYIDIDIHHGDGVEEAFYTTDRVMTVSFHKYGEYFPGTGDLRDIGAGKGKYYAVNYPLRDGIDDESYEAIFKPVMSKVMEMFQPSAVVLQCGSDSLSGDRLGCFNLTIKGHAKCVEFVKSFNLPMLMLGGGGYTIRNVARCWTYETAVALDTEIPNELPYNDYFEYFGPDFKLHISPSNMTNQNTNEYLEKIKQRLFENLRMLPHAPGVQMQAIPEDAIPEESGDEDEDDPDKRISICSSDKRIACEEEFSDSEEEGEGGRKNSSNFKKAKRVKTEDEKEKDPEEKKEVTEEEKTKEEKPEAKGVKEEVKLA

[3] = system: HCT-116; experiment: Inhibitory concentration against colon HCT116 cell line; format: functional, cell-based; conditions: Homo sapiens
Outline: (§1)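 MTT assay: cells exposed to a range of compound concentrations for 72 h at 37 °C, 5% CO2. MTT added at 0.5 mg/mL final for 4 h, then solubilized with DMF/SDS buffer (pH 4.7) overnight; absorbance at 570 with 630 reference. OD converted to cell numbers via a standard growth curve.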

[4] = system: T-24; experiment: Inhibitory concentration against bladder T24 cell line; format: functional, cell-based; conditions: Homo sapiens; outline: as §1
[5] = system: MCF7; experiment: Inhibitory concentration against breast MCF-7 cell line; format: functional, cell-based; conditions: Homo sapiens; outline: as §1
[6] = system: Fibroblast MRHF cell line; experiment: Inhibitory concentration against normal fibroblast MRHF cell line; format: functional, cell-based; conditions: Homo sapiens; outline: as §1
[7] = system: A549; experiment: Inhibitory concentration against lung A549 cell line; format: functional, cell-based; conditions: Homo sapiens; outline: as §1
[8] = system: SW48; experiment: Inhibitory concentration against colon SW48 cell line; format: functional, cell-based; conditions: Homo sapiens; outline: as §1
[9] = system: HMEC; experiment: Inhibitory concentration against normal epithelial HMEC cell line; format: functional, cell-based; conditions: Homo sapiens; outline: as §1
[10] = system: HCT-116; experiment: In vivo percent inhibitory activity of intraperitoneally administered compound (40 mg/kg/day) against mice […] with HCT116 tumor; format: functional, Homo sapiens
Outline: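 CD1 nude mice (18–22 g) implanted with 30 mg fragments of serially passaged A549 or HCT116 tumor; randomized at ~100 mm3 mean tumor volume, six per group. Daily intraperitoneal dosing (7 days/week) for 21 days, compound dissolved in DMSO; vehicle-only controls. Body weight and tumor volume monitored three times weekly; percent tumor growth inhibition versus vehicle.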

[11] = system: DU-145; experiment: Inhibitory concentration against prostate DU145 cell line; format: functional, cell-based; conditions: Homo sapiens; outline: as §1
[12] = system: MDA-MB-231; experiment: Inhibitory concentration against breast MDA-MB-231 cell line; format: functional, cell-based; conditions: Homo sapiens; outline: as §1
[13] = system: NCI-H446; experiment: Inhibitory concentration against lung H446 cell line; format: functional, cell-based; conditions: Homo sapiens; outline: as §1

Compound: O=C(/C=C/c1ccc(NS(=O)(=O)c2ccc(-c3ccccc3)cc2)cc1)NO
EC [1]: 1 µM

Compound: COc1ccc(NS(=O)(=O)c2ccc(/C=C/C(=O)NO)cc2)cc1OC
IC50 [2]: 0.05 µM

Compound: Cc1ccc(S(=O)(=O)Nc2ccc(/C=C/C(=O)Nc3ccccc3N)cc2)cc1
IC50 [3]: 4 µM | IC50 [4]: 8 µM | IC50 [5]: 6 µM | IC50 [6]: > 37 µM | IC50 [7]: 8 µM | IC50 [8]: 10 µM | IC50 [9]: > 37 µM | Inhibition [10]: 55% | IC50 [11]: 2 µM | IC50 [12]: 2 µM | IC50 [13]: 1 µM

Compound: Cc1ccc(NS(=O)(=O)c2ccc(/C=C/C(=O)NO)cc2)cc1
IC50 [2]: 0.2 µM | EC [1]: 1 µM

Compound: Nc1ccccc1NC(=O)/C=C/C#Cc1ccc(NS(=O)(=O)c2ccccc2)cc1
IC50 [2]: 5 µM

Compound: Nc1ccccc1NC(=O)/C=C/c1ccc(NS(=O)(=O)c2cccc3oc4ccccc4c23)cc1
IC50 [2]: 0.4 µM | EC [1]: 10 µM

Compound: O=C(/C=C/c1ccc(NS(=O)(=O)c2cccc3oc4ccccc4c23)cc1)NO
IC50 [2]: 0.04 µM | EC [1]: 1 µM

Compound: O=C(/C=C/c1ccc(NS(=O)(=O)c2cccc3ccccc23)cc1)NO
EC [1]: 5 µM

Compound: Cc1ccc(S(=O)(=O)Nc2ccc(/C=C/C(=O)NO)cc2)cc1
EC [1]: 10 µM

Compound: COc1ccc(S(=O)(=O)Nc2ccc(/C=C/C(=O)Nc3ccccc3N)cc2)cc1
IC50 [2]: 1 µM | IC50 [3]: 2.5 µM | IC50 [4]: 8 µM | IC50 [5]: 8 µM | IC50 [7]: 10 µM | IC50 [8]: 4 µM | IC50 [9]: 38 µM | IC50 [11]: 5 µM | EC [1]: 1 µM | IC50 [12]: 6 µM | IC50 [13]: 2 µM

Compound: O=C(/C=C/c1ccc(NS(=O)(=O)c2cccc3cccnc23)cc1)NO
EC [1]: 25 µM

Compound: Nc1ccccc1NC(=O)/C=C/c1ccc(S(=O)(=O)Nc2ccc(-c3ccccc3)cc2)cc1
IC50 [2]: 1 µM | EC [1]: 5 µM

Compound: O=C(/C=C/c1ccc(S(=O)(=O)Nc2ccc(-c3ccccc3)cc2)cc1)NO
EC [1]: 1 µM

Compound: COc1ccc(S(=O)(=O)Nc2ccc(/C=C/C(=O)NO)cc2)cc1
EC [1]: 5 µM

Compound: COc1ccc(S(=O)(=O)Nc2ccc(/C=C/C(=O)NO)cc2)cc1OC
IC50 [3]: 0.2 µM | IC50 [4]: 2 µM | IC50 [5]: 1.5 µM | IC50 [6]: 5 µM | IC50 [7]: 2 µM | IC50 [8]: 0.8 µM | IC50 [9]: 20 µM | IC50 [11]: 0.75 µM | EC [1]: 1 µM | IC50 [12]: 0.7 µM | IC50 [13]: 0.4 µM

Now from value to molecule, other results behind:

IC50 [2]: 1 µM
Compound: COc1ccc(NC(=O)Nc2ccc(/C=C/C(=O)NO)cc2)cc1OC
EC [1]: >25 µM

IC50 [2]: 3 µM
Compound: COc1ccc(NS(=O)(=O)c2ccc(/C=C/C(=O)Nc3ccccc3N)cc2)cc1OC

IC50 [3]: 15 µM | IC50 [4]: > 36 µM | IC50 [5]: 29 µM | IC50 [7]: 18 µM | IC50 [8]: 30 µM | IC50 [11]: 15 µM | IC50 [12]: 18 µM | IC50 [13]: 8 µM
Compound: Nc1ccccc1NC(=O)/C=C/c1ccc(NS(=O)(=O)c2ccc(-c3ccccc3)cc2)cc1
IC50 [6]: > 25 µM | IC50 [9]: > 36 µM | EC [1]: 15 µM

IC50 [2]: 0.2 µM
Compound: CN(C)c1cccc2c(S(=O)(=O)Nc3ccc(/C=C/C(=O)NO)cc3)cccc12
EC [1]: 5 µM

IC50 [2]: > 25 µM
Compound: O=C(O)/C=C/c1ccc(NS(=O)(=O)c2ccc(-c3ccccc3)cc2)cc1

IC50 [2]: 3 µM
Compound: Nc1ccccc1NC(=O)/C=C/c1ccc(NS(=O)(=O)c2cccc3ccccc23)cc1
EC [1]: 10 µM

IC50 [2]: 2 µM | IC50 [3]: 3.5 µM | IC50 [4]: 6.5 µM | IC50 [5]: 11.5 µM | IC50 [7]: 9.5 µM | IC50 [8]: 6.5 µM | IC50 [11]: 7 µM | IC50 [12]: 9 µM | IC50 [13]: 2 µM
Compound: Cc1ccc(NS(=O)(=O)c2ccc(/C=C/C(=O)Nc3ccccc3N)cc2)cc1
IC50 [6]: 34 µM | IC50 [9]: > 41 µM | Inhibition [10]: 37%

IC50 [3]: 0.6 µM | IC50 [4]: 2.5 µM | IC50 [5]: 5 µM | IC50 [7]: 8 µM | IC50 [8]: 5 µM | IC50 [11]: 1 µM | IC50 [12]: 3 µM | IC50 [13]: 1 µM
Compound: Nc1ccccc1NC(=O)c1ccc(CNC(=O)OCc2cccnc2)cc1 [ENTINOSTAT]
IC50 [6]: > 37 µM | IC50 [9]: > 37 µM

IC50 [2]: 0.1 µM
Compound: O=C(/C=C/C#Cc1cccc(NS(=O)(=O)c2ccccc2)c1)NO [OXAMFLATIN]

IC50 [3]: 0.9 µM | IC50 [4]: 4 µM | IC50 [5]: 10 µM | IC50 [7]: 4.5 µM | IC50 [8]: 5 µM | IC50 [11]: 3.5 µM | IC50 [12]: 3.5 µM | IC50 [13]: 1.5 µM
Compound: CC(/C=C/C(=O)NO)=C\[C@@H](C)C(=O)c1ccc(N(C)C)cc1 [TRICHOSTATIN]
IC50 [6]: 36 µM | IC50 [9]: 32 µM
